Screens (PubChem BioAssay)
SR-BI DiI-HDL act – activators of SR-BI mediated DiI-HDL uptake, primary screen, ldlA[mSR-BI] CHO cells, DiI fluorescence | activation, % at 12.5 µM | AID 504775, 2011 | hit rate 0.096% among 320,000 | 3 h; 100 = double the neutral-control signal;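 active = mean replicate activation of at least 60% and every replicate at or above 60%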;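 note: 0% = median plate neutral-control signal and 100% = twice that signal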
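Assay system: LDL receptor-deficient CHO ldlA cells overexpressing murine SR-BI / Medium: BSA-supplemented, HEPES-buffered Ham's F12, pH 7.4 / Probe or stimulus: DiI-labelled HDL at 10 µg/mL final / Timing: compound with DiI-HDL co-incubation, 3 h at 37 °C / Technique: bottom-read cell fluorescence after medium removal, ex 550/em 595 nm / Measure: HDL uptake via cellular fluorescence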
TLR4-MyD88 BLA – inhibitors of TLR4-MyD88 association in cells, primary screen, cell-based, HeLa CL3-4, BLA complementation, FRET ratio | Toll-like receptor 4 (Homo sapiens) + Myeloid differentiation primary response protein … | HeLa CL3-4 TLR4/MyD88 BLA complementation | inhibition, % at 8.4 µM | hit rate 0.18% among 200,000; in the data active = inhibition above about 25%;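 note: 0% = vehicle and 100% = reference inhibitor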
Target sequence (O00206 whole entry, looked up): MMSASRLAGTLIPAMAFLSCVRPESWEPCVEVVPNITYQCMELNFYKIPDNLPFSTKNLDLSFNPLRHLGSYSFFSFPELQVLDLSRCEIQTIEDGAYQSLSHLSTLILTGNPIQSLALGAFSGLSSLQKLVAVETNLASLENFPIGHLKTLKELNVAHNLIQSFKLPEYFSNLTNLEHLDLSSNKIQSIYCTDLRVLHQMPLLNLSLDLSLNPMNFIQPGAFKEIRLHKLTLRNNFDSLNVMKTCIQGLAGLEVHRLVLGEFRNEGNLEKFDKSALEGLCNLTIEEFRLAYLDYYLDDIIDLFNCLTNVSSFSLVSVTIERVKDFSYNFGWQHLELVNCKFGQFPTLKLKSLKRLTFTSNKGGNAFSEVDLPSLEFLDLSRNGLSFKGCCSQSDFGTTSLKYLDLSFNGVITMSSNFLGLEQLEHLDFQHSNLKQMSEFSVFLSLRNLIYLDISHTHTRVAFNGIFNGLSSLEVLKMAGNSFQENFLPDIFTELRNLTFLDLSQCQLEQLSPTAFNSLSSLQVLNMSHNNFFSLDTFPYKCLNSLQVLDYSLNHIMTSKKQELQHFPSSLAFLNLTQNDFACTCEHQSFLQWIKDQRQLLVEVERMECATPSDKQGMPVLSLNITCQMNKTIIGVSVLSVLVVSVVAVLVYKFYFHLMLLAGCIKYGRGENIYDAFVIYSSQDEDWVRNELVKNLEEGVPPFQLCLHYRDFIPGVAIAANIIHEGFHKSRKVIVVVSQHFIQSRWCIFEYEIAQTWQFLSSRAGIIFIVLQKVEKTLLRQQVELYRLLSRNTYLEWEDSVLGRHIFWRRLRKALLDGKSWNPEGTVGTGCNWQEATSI
Target sequence (Q99836 whole entry, looked up): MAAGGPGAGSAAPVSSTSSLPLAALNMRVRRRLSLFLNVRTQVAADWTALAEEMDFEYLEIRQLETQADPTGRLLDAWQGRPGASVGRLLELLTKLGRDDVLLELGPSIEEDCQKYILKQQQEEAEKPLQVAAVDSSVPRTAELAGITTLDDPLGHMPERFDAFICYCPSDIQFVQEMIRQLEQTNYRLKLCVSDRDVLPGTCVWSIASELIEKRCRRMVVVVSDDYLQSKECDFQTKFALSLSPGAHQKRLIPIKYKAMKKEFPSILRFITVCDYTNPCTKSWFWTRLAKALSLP
Hep lipid drop – inhibitors of hepatocyte lipid droplet formation, primary screen, imaging, high-throughput imaging, BODIPY stain; AML12 mouse hepatocytes, oleate lipid droplets; inhibition, % at 6.5 µM; hit rate 0.4% among 240,000;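 active = lipid droplet intensity inhibited by at least 50%, with more than 500 cells counted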
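System: AML12 hepatocytes (mouse). Probe or stimulus: oleic acid at 100 µM to induce lipid droplet formation. Times: overnight treatment with compound plus oleate. Detection: Image-based BODIPY and DAPI two-channel analysis. Evaluation: percent inhibition of filter-corrected integrated lipid droplet intensity per well.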
TLR9-MyD88 inh – inhibitors of TLR9-MyD88 association in cells, primary screen, cell-based, CHO, BLA complementation, fluorescence | Toll-like receptor 9 (Homo sapiens) + Myeloid differentiation primary response protein … | CCF4 FRET ratio | inhibition, % at 4.98 µM | hit rate 0.21% among 340,000 | AID 504734, 2011;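 active = inhibition above the mean over all tested compounds plus 3 SD, cut at about 21% in these data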;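 note: 0% = DMSO only wells and 100% = clavulanate BLA inhibitor control wells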
NOD2 RIPK2 PPI – NOD2-RIPK2 binding disruptors in cells, primary screen, fluorescence, CHO cells, BLA complementation; Receptor-interacting serine/threonine-protein kinase 2 (Homo sapiens), O43353; AID 624267, 2012; hit rate 0.38% among 360,000; CCF4 ratio; inhibition, % at 4.98 µM; in the data active = inhibition above about 21%;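 note: 0% = vehicle only and 100% = reference blocker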
SR-BI DiI inh – inhibitors of SR-BI mediated HDL lipid uptake, primary screen, ldlA[mSR-BI] cells, fluorescence, single point; Scavenger receptor class B member 1 (Mus musculus), Q61009; ldlA[mSR-BI] CHO cells, DiI-HDL uptake fluorescence, 3 h; inhibition, % at 12.5 µM; hit rate 0.96% among 320,000; AID 488896, 2010;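 active = mean replicate inhibition of at least 70% and a set share of replicates each scoring 70 or more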;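 note: 0% = median of neutral control wells and 100% = median of positive control wells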
Lipid drop inh – hepatocyte lipid droplet accumulation inhibitors, confirmation, imaging, AML12 mouse hepatocytes, single concentration, high-content | hit rate 65% among 870 | AID 463183, 2010 | inhibition, % at 5.2 µM | shares compounds with Hep lipid drop | BODIPY lipid droplet imaging; droplets induced with 100 µM oleic acid;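 active = inhibition of lipid droplet metric at least 50%, with more than 300 cells in each of four replicates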;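 note: plate controls were DMSO with oleic acid for no effect and 5 µM Triacsin-C for full effect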
AML12 cytotox – AML12 hepatocyte cytotoxicity, counter-screen for hepatic lipid droplet formation project, imaging, DAPI nuclear morphology imaging; hit rate 3% among 870; shares compounds with Hep lipid drop; AML12 mouse hepatocytes; hits give high values; cells fed 100 µM oleate overnight; z-score at 5 µM; in the data active = z-score above about 6.3;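 note: compound exposure lasted overnight at 37 °C before fixation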
AML12 tox conf – AML12 hepatocyte cytotoxicity, confirmation, cytotoxicity control for hepatic lipid droplet formation project, cell-based, single concentration; shares compounds with Hep lipid drop; AML12 mouse hepatocyte viability, ATP luminescence; cells loaded with 100 µM oleic acid; cytotoxicity, % at 50 µM; 530 tested, under 10 active;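 active = cytotoxicity above 50% in each of four replicates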;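 note: compound exposure lasted overnight at 37 °C before the ATP read; 0% = DMSO-treated cells and 100% = wells with no cells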
* marks the source's active call; other numbers are inactive results; x = not tested or not shown. In the library only some 1.6% were active in any assay of this set; here they are far more common.

SMILES | SR-BI DiI-HDL act | TLR4-MyD88 BLA | Hep lipid drop | TLR9-MyD88 inh | NOD2 RIPK2 PPI | SR-BI DiI inh | Lipid drop inh | AML12 cytotox | AML12 tox conf
COC(=O)c1ccc(NC(=S)NCCCn2ccnc2)cc1 | 9.5 | -7.1 | 2.5 | -9.1 | -7.5 | -9.5 | x | x | x
O=C(NC(=S)NCc1ccccc1Cl)c1cccs1 | 0.0 | x | x | 3.7 | 2.1 | 0.0 | x | x | x
CN1OC[C@@H]2CN(C(=O)Nc3ccccc3)[C@H](c3ccc(N4CCCCC4)cc3)C[C@@H]21 | x | x | x | x | -8.5 | x | x | x | x
c1ccc2nc(N3CCN(Cc4ccc5c(c4)OCO5)CC3)cnc2c1 | -9.9 | -1.9 | 50.3* | 3.8 | 1.0 | 9.9 | 10.3 | 0.606 | x
COc1ccc(NC(=O)c2onc(C)c2Cl)cc1 | x | x | -0.7 | -6.8 | -3.9 | x | x | x | x
Cc1c(Cl)cccc1N(CC(=O)NC(C)c1ccccc1)S(C)(=O)=O (stereo unspecified) | 3.9 | x | 58.4* | -3.9 | -4.2 | -3.9 | 46.7 | -0.752 | x
CCc1ccc(OCC(=O)N/N=C(\C)c2ccc(-n3ccnc3)cc2)cc1 | 2.7 | -5.0 | 54.8* | -2.0 | 0.0 | -2.7 | 89.9* | 0.106 | 51.8
COc1ccc(C2CC(c3cccs3)=NN2C(=O)CSc2nc3ccccc3s2)cc1 (stereo unspecified) | -4.3 | 0.9 | 74.2* | 1.9 | 9.6 | 4.3 | 100.6* | -0.944 | 4.5
COc1ccc(-c2[nH]ncc2/C=N\NC(=O)c2cccs2)cc1OC | -10.5 | x | 3.9 | 5.7 | -16.1 | 10.5 | x | x | x
COc1ccc(-c2oc(NC(=O)c3ccc(C)cc3)c(C#N)c2-c2ccc(OC)cc2)cc1 | -44.8 | -4.0 | 13.7 | -3.5 | -17.1 | 44.8 | x | x | x
Cc1ccc(NC(=O)C2CCCN(S(=O)(=O)c3ccc4[nH]c(=O)ccc4c3)C2)cc1C (stereo unspecified) | -15.3 | x | 0.9 | -21.9 | -11.5 | 15.3 | x | x | x
CCOc1cc2c(cc1OCC)C(c1ccccc1)N(c1ccccc1)C(=O)C2 (stereo unspecified) | 9.5 | -1.7 | 89.4* | -10.6 | 4.5 | -9.5 | 106.8* | -0.327 | 3.1
O=C(Nc1ccc(Cl)cc1C(=O)NCc1cccnc1)c1ccc(Cl)cc1Cl | -9.4 | -3.3 | 65.9* | 14.8 | 0.3 | 9.4 | 87.8* | 1.88 | x
COc1cc(C)ccc1OCc1cc(C(=O)N2CCN(C3CCCCC3)CC2)no1 | -19.5 | x | -41.0 | 9.0 | 10.6 | 19.6 | x | x | x
Cc1ccc(NC(=O)C2CCCN(S(=O)(=O)c3c(C)noc3/C=C/N(C)C)C2)cc1F (stereo unspecified) | -16.0 | -3.0 | 56.9* | -3.4 | -1.3 | 16.0 | 76.8* | -0.685 | 8.1
CC(C)CCNC(=O)c1ccc2c(c1)N(C)C(=O)c1ccccc1S2 | -22.6 | x | 87.1* | -4.2 | 9.0 | 22.6 | 86.9* | 0.815 | x
CCN(CC)c1ccc2cc(C(C)=O)c(=O)oc2c1 | -7.0 | -4.6 | x | -4.7 | 8.8 | 7.0 | x | x | x
Cc1[nH]c2ccccc2c1/C=N/NC(=O)c1cccc([N+](=O)[O-])c1 | -57.7 | -8.0 | -3.9 | x | -4.9 | 57.7 | x | x | x
CN(C)CCCN(C(=O)c1ccc2ccccc2c1)c1nc2cc3c(cc2s1)OCO3 | -17.6 | x | 54.8* | -9.7 | 6.0 | 17.6 | -2.4 | -0.112 | x
O=C(COc1ccc(Cl)cc1)NC1CCSC1=O (stereo unspecified) | 9.8 | -0.3 | 0.4 | 0.5 | -8.7 | -9.8 | x | x | x
